Measured values published in ChEMBL document CHEMBL1138940, “Design and synthesis of orally efficacious benzimidazoles as melanin-concentrating hormone receptor 1 antagonists” (Bioorg Med Chem Lett, 2006).

Assays:
[1] = biological target: Melanin-concentrating hormone receptor 2 (Homo sapiens) (UniProt Q969V1); assay: Binding affinity to human MCHR2 assessed as inhibition of MCH-mediated calcium ion influx by FLIPR assay; format: functional
[2] = biological target: T1, Melanin-concentrating hormone receptor 1 (Homo sapiens, UniProt Q99705); assay: Binding affinity to human MCHR1 by radioligand binding assay
T1 sequence (Q99705 whole entry): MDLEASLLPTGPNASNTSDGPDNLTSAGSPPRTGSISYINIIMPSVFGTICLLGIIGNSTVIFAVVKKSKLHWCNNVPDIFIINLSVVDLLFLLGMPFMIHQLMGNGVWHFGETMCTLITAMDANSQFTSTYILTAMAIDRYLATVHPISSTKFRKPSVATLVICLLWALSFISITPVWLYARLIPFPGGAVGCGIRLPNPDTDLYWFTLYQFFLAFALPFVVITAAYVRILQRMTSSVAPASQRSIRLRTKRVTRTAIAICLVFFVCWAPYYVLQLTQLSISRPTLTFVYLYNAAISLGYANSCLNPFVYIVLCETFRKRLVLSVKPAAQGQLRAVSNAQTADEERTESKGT

Rattus norvegicus = assay: AUC(0-6h) in rat at 10 mg/kg, po; conditions: in vivo
[3] = biological target: T1, Melanin-concentrating hormone receptor 1; assay: Binding affinity to human MCHR1 assessed as inhibition of MCH-mediated calcium ion influx by FLIPR assay; format: functional
Method in brief: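 Functional antagonism at human MCH-R1: cells expressing hMCH-R1 were read by FLIPR for block of MCH-mediated Ca2+ influx, and the value was reported as Kb.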

[4] = biological target: Melanin-concentrating hormone receptor 1 (Mus musculus) (UniProt Q8JZL2); assay: Inhibition of MCH-ADO binding to mouse brain at 30 mg/kg, po after 6 hrs; format: functional, organism-based; set-up: dose 30 mg/kg
Melanin-concentrating hormone receptor 1 (Mus musculus), sequence (Q8JZL2 whole entry): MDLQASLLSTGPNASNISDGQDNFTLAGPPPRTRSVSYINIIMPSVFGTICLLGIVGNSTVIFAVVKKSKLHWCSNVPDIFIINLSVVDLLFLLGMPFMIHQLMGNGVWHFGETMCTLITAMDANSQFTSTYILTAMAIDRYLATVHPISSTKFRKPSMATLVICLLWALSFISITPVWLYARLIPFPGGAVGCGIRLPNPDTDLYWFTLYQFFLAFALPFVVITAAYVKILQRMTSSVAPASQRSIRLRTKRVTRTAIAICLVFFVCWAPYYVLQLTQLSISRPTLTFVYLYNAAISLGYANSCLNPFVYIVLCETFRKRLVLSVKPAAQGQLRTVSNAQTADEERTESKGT
Method in brief: (§1)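 Mouse ex vivo receptor binding after a single 30 mg/kg oral dose: MCH-ADO binding was measured at 6 h and 24 h post-dose and expressed as percent inhibition relative to vehicle controls, mean ± SEM, n = 3.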

[5] = biological target: Melanin-concentrating hormone receptor 1 (Mus musculus) (UniProt Q8JZL2); assay: Inhibition of MCH-ADO binding to mouse brain at 30 mg/kg, po after 24 hrs; format: functional, organism-based; set-up: dose 30 mg/kg; method in brief: as §1
Mus musculus [6] = assay: Inhibition of cumulative food intake in DIO mouse at 30 mg/kg, po after 2 hrs; format: functional
Method in brief: (§2)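 Diet-induced obese mice were fasted 24 h, then given 30 mg/kg orally 1 h before dark onset. Food was returned at dark onset, and cumulative intake was measured at 2, 6 and 24 h. Results are expressed as percent inhibition versus vehicle-treated controls.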

Mus musculus [7] = assay: Inhibition of cumulative food intake in DIO mouse at 30 mg/kg, po after 6 hrs; format: functional; method in brief: as §2
Mus musculus [8] = assay: Inhibition of cumulative food intake in DIO mouse at 30 mg/kg, po after 24 hrs; format: functional; method in brief: as §2

Melanin-concentrating hormone receptor 2 (Homo sapiens), sequence (Q969V1 whole entry): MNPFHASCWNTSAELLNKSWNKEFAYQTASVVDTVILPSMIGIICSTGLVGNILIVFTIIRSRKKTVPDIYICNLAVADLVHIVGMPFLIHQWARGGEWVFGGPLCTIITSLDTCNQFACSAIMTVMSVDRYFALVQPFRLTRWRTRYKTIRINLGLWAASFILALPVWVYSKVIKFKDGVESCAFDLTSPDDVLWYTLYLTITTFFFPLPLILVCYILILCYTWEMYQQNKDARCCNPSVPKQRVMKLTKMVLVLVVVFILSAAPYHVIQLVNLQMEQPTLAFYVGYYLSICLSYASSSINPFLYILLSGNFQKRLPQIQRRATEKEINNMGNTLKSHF

N#Cc1cccc(-c2ccc(C(=C3CCN(C(=O)C4CC4)CC3)c3nc4cc(C(F)(F)F)c(F)cc4[nH]3)cc2)c1 gave an Activity [1] greater than 3 µM and a Ki [2] of 31 nM.
Compound N#Cc1cccc(-c2ccc(C(=C3CCN(CCO)CC3)c3nc4cc(F)c(C(F)(F)F)cc4[nH]3)cc2)c1 has an Activity [1] greater than 3 µM.
N#Cc1ccc(F)c(-c2ccc(C(=C3CCN(CC4CC4)CC3)c3nc4cc(C(F)(F)F)c(F)cc4[nH]3)cc2)c1 gave an AUC (Rattus norvegicus) of 3000 ng·h/mL and a Ki [2] of 3.9 nM.
For N#Cc1cccc(-c2ccc(C(=C3CCN(CC4CC4)CC3)c3nc4cc(Cl)c(Cl)cc4[nH]3)cc2)c1, the Kb [3] was 70 nM, the Activity [1] was greater than 3 µM and the inhibition [4] was 68%. It also gave an inhibition [5] of 54%, an inhibition in vivo at 30 mg/kg (Mus musculus [6]) of 37.4% and an inhibition in vivo at 30 mg/kg (Mus musculus [7]) of 41.8%. For the same compound, the inhibition in vivo at 30 mg/kg (Mus musculus [8]) was 26.8%, the AUC (Rattus norvegicus) was 6640 ng·h/mL and the Ki [2] was 15 nM.
Oc1ccc(-c2ccc(C(=C3CCN(CC4CC4)CC3)c3nc4cc(F)c(C(F)(F)F)cc4[nH]3)cc2)cn1 was tested, and the Activity [1] was greater than 3 µM and the Ki [2] was 174 nM.
CS(=O)(=O)N1CCC(=C(c2ccc(-c3cccc(C#N)c3)cc2)c2nc3cc(F)c(C(F)(F)F)cc3[nH]2)CC1 was tested, and the Activity [1] was greater than 3 µM and the Ki [2] was 71.4 nM.
Compound N#Cc1cccc(-c2ccc(C(=C3CCNCC3)c3nc4cc(C(F)(F)F)c(F)cc4[nH]3)cc2)c1 has an Activity [1] greater than 3 µM and a Ki [2] of 3.6 nM.
N#Cc1cccc(-c2ccc(C(=C3CCN(CC4CC4)CC3)c3nc4cc(Cl)cc(Cl)c4[nH]3)cc2)c1 gave an Activity [1] greater than 3 µM and a Ki [2] of 87 nM.
Compound NC(=O)c1cccc(-c2ccc(C(=C3CCN(CC4CC4)CC3)c3nc4cc(F)c(C(F)(F)F)cc4[nH]3)cc2)c1 has an Activity [1] greater than 3 µM.
Work on N#Cc1ccc(F)c(-c2ccc(C(=C3CCN(CC4CC4)CC3)c3nc4cc(F)c(C(F)(F)F)cc4[nH]3)cc2)c1 yielded an Activity [1] greater than 3 µM, an inhibition [4] of 92% and an inhibition [5] of 80%.
NC(=O)c1cccc(-c2ccc(C(=C3CCN(CC4CC4)CC3)c3nc4cc(C(F)(F)F)c(F)cc4[nH]3)cc2)c1 was tested, and the Ki [2] was 77 nM.
In the case of N#Cc1ccccc1-c1ccc(C(=C2CCN(CC3CC3)CC2)c2nc3cc(C(F)(F)F)c(F)cc3[nH]2)cc1, the Activity [1] is reported as greater than 3 µM and the Ki [2] is reported as 464 nM.
With N#Cc1cccc(-c2ccc(C3(c4nc5cc(C(F)(F)F)c(F)cc5[nH]4)CC34CCN(C(=O)N3CCCC3)CC4)cc2)c1 (configuration not stated) the Activity [1] was greater than 3 µM.
For N#Cc1cccc(-c2ccc(C(=C3CCN(CC4CC4)CC3)c3nc4cc(F)c(F)cc4[nH]3)cc2)c1, the Activity [1] was greater than 3 µM and the Ki [2] was 52 nM.
In the case of N#Cc1cnc(O)c(-c2ccc(C(=C3CCN(CC4CC4)CC3)c3nc4cc(F)c(C(F)(F)F)cc4[nH]3)cc2)c1, the Activity [1] is reported as greater than 3 µM.
In the case of Fc1cc2[nH]c(C(=C3CCN(CC4CC4)CC3)c3ccc(-c4cncnc4)cc3)nc2cc1C(F)(F)F, the Activity [1] is reported as greater than 3 µM.
N#Cc1cccc(-c2ccc(C(=C3CCN(Cc4nccs4)CC3)c3nc4cc(C(F)(F)F)c(F)cc4[nH]3)cc2)c1 gave an Activity [1] greater than 3 µM and a Ki [2] of 45 nM.
N#Cc1cccc(-c2ccc(C(=C3CCN(CC4CC4)CC3)c3nc4cc(C#N)ccc4[nH]3)cc2)c1 was tested, and the Activity [1] was greater than 3 µM.
Work on CN(C)S(=O)(=O)N1CCC(=C(c2ccc(-c3cccc(C#N)c3)cc2)c2nc3cc(F)c(C(F)(F)F)cc3[nH]2)CC1 yielded an Activity [1] greater than 3 µM and a Ki [2] of 64 nM.
Compound N#Cc1cccc(-c2ccc(C(=C3CCN(CCO)CC3)c3nc4cc(C(F)(F)F)c(F)cc4[nH]3)cc2)c1 has a Ki [2] of 7.2 nM.
For Cn1cccc1C(=O)N1CCC(=C(c2ccc(-c3cccc(C#N)c3)cc2)c2nc3cc(C(F)(F)F)c(F)cc3[nH]2)CC1, the Ki [2] was 10.1 nM.
CC(C)S(=O)(=O)N1CCC(=C(c2ccc(-c3cccc(C#N)c3)cc2)c2nc3cc(F)c(C(F)(F)F)cc3[nH]2)CC1 was tested, and the Activity [1] was greater than 3 µM.
Compound N#Cc1cccc(-c2ccc(C(=C3CCN(CC(N)=O)CC3)c3nc4cc(C(F)(F)F)c(F)cc4[nH]3)cc2)c1 has a Ki [2] of 15.5 nM.
Work on Cn1cccc1C(=O)N1CCC(=C(c2ccc(-c3cccc(C#N)c3)cc2)c2nc3cc(F)c(C(F)(F)F)cc3[nH]2)CC1 yielded an Activity [1] greater than 3 µM.
N#Cc1cccc(-c2ccc(C3(c4nc5cc(C(F)(F)F)c(F)cc5[nH]4)CC34CCNCC4)cc2)c1 (configuration not stated) showed an Activity [1] greater than 3 µM.
Work on CC(C)S(=O)(=O)N1CCC2(CC1)CC2(c1ccc(-c2cccc(C#N)c2)cc1)c1nc2cc(F)c(C(F)(F)F)cc2[nH]1 (configuration not stated) yielded an Activity [1] greater than 3 µM and a Ki [2] of 67 nM.
N#Cc1cncc(-c2ccc(C(=C3CCN(CC4CC4)CC3)c3nc4cc(C(F)(F)F)c(F)cc4[nH]3)cc2)c1 showed an Activity [1] greater than 3 µM and a Ki [2] of 10.3 nM.
CN(C)C(=O)N1CCC(=C(c2ccc(-c3cccc(C#N)c3)cc2)c2nc3cc(F)c(C(F)(F)F)cc3[nH]2)CC1 was tested, and the Activity [1] was greater than 3 µM, the inhibition [4] was 50% and the AUC (Rattus norvegicus) was 1290 ng·h/mL. The Ki [2] was 37 nM.
In the case of N#Cc1cccc(-c2ccc(C(=C3CCN(CC(N)=O)CC3)c3nc4cc(F)c(C(F)(F)F)cc4[nH]3)cc2)c1, the Activity [1] is reported as greater than 3 µM.
CS(=O)(=O)c1cccc(-c2ccc(C(=C3CCN(CC4CC4)CC3)c3nc4cc(F)c(C(F)(F)F)cc4[nH]3)cc2)c1 gave an Activity [1] greater than 3 µM.
CCN(CC)C(=O)N1CCC2(CC1)CC2(c1ccc(-c2cccc(C#N)c2)cc1)c1nc2cc(F)c(C(F)(F)F)cc2[nH]1 (configuration not stated) showed an Activity [1] greater than 3 µM and a Ki [2] of 221 nM.
For N#Cc1c[nH]c(=O)c(-c2ccc(C(=C3CCN(CC4CC4)CC3)c3nc4cc(C(F)(F)F)c(F)cc4[nH]3)cc2)c1, the Ki [2] was 99 nM.
With N#CCc1cccc(-c2ccc(C(=C3CCN(CC4CC4)CC3)c3nc4cc(C(F)(F)F)c(F)cc4[nH]3)cc2)c1 the Activity [1] was greater than 3 µM and the Ki [2] was 26 nM.
In the case of CCN(CC)CCN1CCC2(CC1)CC2(c1ccc(-c2cccc(C#N)c2)cc1)c1nc2cc(F)c(C(F)(F)F)cc2[nH]1 (configuration not stated), the Activity [1] is reported as greater than 3 µM and the Ki [2] is reported as 15 nM.
In the case of CN(C)C(=O)N1CCC2(CC1)CC2(c1ccc(-c2cccc(C#N)c2)cc1)c1nc2cc(F)c(C(F)(F)F)cc2[nH]1 (configuration not stated), the Activity [1] is reported as greater than 3 µM and the Ki [2] is reported as 32 nM.
N#Cc1cccc(-c2ccc(C3(c4nc5cc(F)c(C(F)(F)F)cc5[nH]4)CC34CCN(CC(=O)O)CC4)cc2)c1 (configuration not stated) showed an Activity [1] greater than 3 µM and a Ki [2] of 41 nM.
Compound CC(=O)N1CCC(=C(c2ccc(-c3cccc(C#N)c3)cc2)c2nc3cc(F)c(C(F)(F)F)cc3[nH]2)CC1 has an Activity [1] greater than 3 µM, an inhibition [4] of 48% and an AUC (Rattus norvegicus) of 5250 ng·h/mL. The Ki [2] was 31 nM.
N#Cc1cccc(-c2ccc(C3(c4nc5cc(C(F)(F)F)c(F)cc5[nH]4)CC34CCN(Cc3ccccc3)CC4)cc2)c1 (configuration not stated) showed an Activity [1] greater than 3 µM.
Compound N#Cc1cccc(-c2ccc(C(=C3CCN(C(=O)c4cccs4)CC3)c3nc4cc(C(F)(F)F)c(F)cc4[nH]3)cc2)c1 has an Activity [1] greater than 3 µM.
N#Cc1cccc(-c2ccc(C(=C3CCN(CC4CC4)CC3)c3nc4cc(C(F)(F)F)c(F)cc4[nH]3)cc2)c1 showed an Activity [1] greater than 3 µM, an inhibition [4] of 96% and an inhibition [5] of 84%. The inhibition in vivo at 30 mg/kg (Mus musculus [6]) was 31%, the inhibition in vivo at 30 mg/kg (Mus musculus [7]) was 32.6% and the inhibition in vivo at 30 mg/kg (Mus musculus [8]) was 18.6%.
Compound CCN(CC)C(=O)N1CCC(=C(c2ccc(-c3cccc(C#N)c3)cc2)c2nc3cc(F)c(C(F)(F)F)cc3[nH]2)CC1 has an Activity [1] greater than 3 µM and a Ki [2] of 22 nM.
Work on N#Cc1cccc(-c2ccc(C3(c4nc5cc(C(F)(F)F)c(F)cc5[nH]4)CC34CCN(CC3CC3)CC4)cc2)c1 (configuration not stated) yielded an Activity [1] greater than 3 µM and an inhibition [4] of 74%.
